High-throughput results as filed in PubChem.
In the library only some 3% were active in any assay of this set; here they are far more common.
TMEM16A act – activates or potentiates the mouse TMEM16A chloride channel. Q8BHY3. HEK293 TMEM16A/YFP-H148Q/I152L, iodide quench fluorescence; active compounds read low. B-score at 10 µM. hit rate 0.3% among 340,000. AID 623877;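 active = fluorescence-ratio B-score plate-corrected deviation score at least 3 library SD below zero, with starting fluorescence score within 5 deviations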;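 note: channel opened by trigger with iodide after compound preincubation; score built on the fluorescence ratio of max minus min over baseline; more negative score means more quench and so TMEM16A activation or potentiation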
SR-BI HDL uptake – blocks mouse SR-BI lipid uptake from DiI-HDL; Q61009; ldlA[mSR-BI] CHO cells, DiI-HDL uptake fluorescence, 3 h; inhibition, % at 12.5 µM; hit rate 0.96% among 320,000;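 active = mean replicate inhibition of at least 70% and a set share of replicates each scoring 70 or more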
ANO1 block – inhibitors of mouse TMEM16A calcium-activated chloride channel; AID 588511; HEK293 TMEM16A/YFP iodide influx fluorescence, ionomycin; hit rate 1.2% among 310,000; normalized B-score (activity score, 25-100; higher = stronger inhibition) at 10 µM;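 active = ratio plate-corrected score three or more library SD toward inhibition, starting fluorescence score within five deviations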;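 note: score derived from kinetic fluorescence span divided by baseline fluorescence per well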
FID counter – displaces DNA intercalator in HCV helicase counter-screen. inhibition, % at 7.9 µM. AID 1845. DNA fluorescent intercalator displacement, fluorescence. hit rate 0.17% among 290,000; in the data active = inhibition above about 37%;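 note: higher means more ethidium bromide displaced from hairpin DNA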
SR-BI DiI-HDL act – activators of SR-BI mediated HDL lipid uptake; AID 504775; activation, % at 12.5 µM; hit rate 0.096% among 320,000; CHO ldlA[mSR-BI] cells, DiI-HDL uptake fluorescence, 3 h; 100 = double the neutral-control signal;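 active = mean replicate activation of at least 60% and every replicate at or above 60%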
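Test system: SR-BI-overexpressing, LDLR-lacking CHO cells; Medium: Ham's F12 with 0.5% BSA, HEPES 25 mM, pH 7.4; Schedule: 3 h, 37 °C; Technique: bottom-read fluorescence, 550/595 nm.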
Kir21 inh – inhibitors of mouse Kir2.1 inward-rectifier potassium channel | P35561 | HEK293-Kir2.1, FluxOR thallium flux fluorescence; active compounds read low | B-score at 10 µM | hit rate 0.85% among 310,000 | AID 1672;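 active = fluorescence ratio B-score at or below minus 3 SD of library scores, with starting-brightness B-score within 2 SD, cut at about -4.2 in these data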;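 note: channel flux triggered by added potassium and thallium sulfate stimulus; B-score of peak minus minimum fluorescence over baseline after thallium stimulus; more negative B-score means stronger Kir2.1 block with less thallium influx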
Target sequence (P35561 whole entry, looked up): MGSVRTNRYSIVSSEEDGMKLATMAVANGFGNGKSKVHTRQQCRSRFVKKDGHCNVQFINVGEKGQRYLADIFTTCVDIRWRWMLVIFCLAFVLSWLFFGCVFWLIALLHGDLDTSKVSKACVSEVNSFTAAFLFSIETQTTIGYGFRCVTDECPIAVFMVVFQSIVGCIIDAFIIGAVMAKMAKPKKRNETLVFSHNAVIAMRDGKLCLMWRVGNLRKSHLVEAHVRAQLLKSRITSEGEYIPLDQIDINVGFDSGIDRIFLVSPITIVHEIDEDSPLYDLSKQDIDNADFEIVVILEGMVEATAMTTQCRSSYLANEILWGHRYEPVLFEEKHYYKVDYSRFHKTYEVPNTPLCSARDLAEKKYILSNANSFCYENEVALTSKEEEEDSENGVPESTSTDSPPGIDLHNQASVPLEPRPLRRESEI
Hits are given with their value.

For CCN(Cc1ccccc1)Cc1nnnn1Cc1ccccc1 the results were TMEM16A act inactive, SR-BI HDL uptake inactive, ANO1 block inactive, FID counter inactive, SR-BI DiI-HDL act inactive and Kir21 inh -6.87.
COc1cc2[nH]c(C(=O)NCc3ccccc3)cc2c(OC)c1OC was read as TMEM16A act inactive, SR-BI HDL uptake inactive, ANO1 block inactive, FID counter inactive, SR-BI DiI-HDL act inactive and Kir21 inh -6.3.
`CCN1C/C(=N\S(=O)(=O)/N=C2\CN(CC)C(=O)N2CC)N(CC)C1=O` gave TMEM16A act -8.15, ANO1 block inactive, FID counter inactive and Kir21 inh inactive.
For Cc1cc(NC2CCCCC2)nc(NCc2ccccc2)n1 the results were TMEM16A act inactive, SR-BI HDL uptake inactive, ANO1 block 100, FID counter inactive, SR-BI DiI-HDL act inactive and Kir21 inh -13.
Screening CCN(CC)S(=O)(=O)c1ccc(/C=C/C(=O)Nc2ccc(Br)cc2F)cc1 returned TMEM16A act inactive, SR-BI HDL uptake inactive, ANO1 block 100, FID counter inactive, SR-BI DiI-HDL act inactive and Kir21 inh inactive.
`O=C(NC1CCSc2ccccc21)c1cccc(S(=O)(=O)N2CCOCC2)c1` (configuration not stated) gave TMEM16A act inactive, SR-BI HDL uptake inactive, ANO1 block inactive, SR-BI DiI-HDL act inactive and Kir21 inh inactive.
Screening N#C/C(=C\c1ccccc1)C(=O)N1CCN(c2ccccc2F)CC1 returned TMEM16A act inactive, SR-BI HDL uptake inactive, ANO1 block inactive, FID counter inactive, SR-BI DiI-HDL act inactive and Kir21 inh -5.1.
O=C(CN(c1cccc(Cl)c1)S(=O)(=O)c1ccc(Cl)cc1)NCc1ccccn1 was read as TMEM16A act inactive, SR-BI HDL uptake 83, ANO1 block inactive, FID counter inactive, SR-BI DiI-HDL act inactive and Kir21 inh inactive.
Screening COc1ccc(/C=N/Nc2cc(C)nc(-n3nc(C)cc3C)n2)cc1 returned TMEM16A act inactive, SR-BI HDL uptake inactive, ANO1 block inactive, FID counter inactive, SR-BI DiI-HDL act inactive and Kir21 inh inactive.
COc1cccc(/C=N/NC(=O)c2[nH]c(C)c(C(=O)N/N=C/c3cccc(OC)c3O)c2C)c1O was read as TMEM16A act inactive, SR-BI HDL uptake 125, ANO1 block inactive, FID counter inactive, SR-BI DiI-HDL act inactive and Kir21 inh inactive.
C#CCOCCOCCOCCNc1nc(N2CCN(C(=O)[C@H](CCCCN)n3cc([C@@H](N)CO)nn3)CC2)nc(N2CCN(C(=O)[C@H](Cc3cc4ccccc4[nH]3)n3cc([C@@H](N)Cc4ccc(O)cc4)nn3)CC2)n1 was read as ANO1 block inactive, FID counter 55 and Kir21 inh inactive.
`Cc1nn(C(C)C(=O)NCCN2CCCCCC2)c(=O)c2nn(-c3ccccc3)c(C)c12` (configuration not stated) gave TMEM16A act inactive, SR-BI HDL uptake inactive, ANO1 block inactive, FID counter inactive, SR-BI DiI-HDL act inactive and Kir21 inh inactive.
Screening N#Cc1c(-c2ccc(Br)cc2)cc(-c2cccnc2)nc1N returned TMEM16A act inactive, SR-BI HDL uptake inactive, ANO1 block inactive, FID counter inactive, SR-BI DiI-HDL act inactive and Kir21 inh inactive.
`CC(/C=C/C=C/c1ccccc1)=N/NC(=O)CNc1ccccc1C` gave TMEM16A act inactive, SR-BI HDL uptake inactive, ANO1 block inactive, FID counter inactive, SR-BI DiI-HDL act inactive and Kir21 inh inactive.
For c1ccc(CCNCCCOc2cccc3ccccc23)cc1 the results were TMEM16A act inactive, SR-BI HDL uptake inactive, ANO1 block inactive, FID counter inactive, SR-BI DiI-HDL act inactive and Kir21 inh -16.3.
Screening CCN(CC)S(=O)(=O)c1cccc(NC2=NCCCCC2)c1 returned TMEM16A act inactive, SR-BI HDL uptake inactive, ANO1 block inactive, FID counter inactive, SR-BI DiI-HDL act inactive and Kir21 inh inactive.
`CCOc1cccc(Nc2ccc([N+](=O)[O-])cn2)c1` gave TMEM16A act inactive, SR-BI HDL uptake inactive, ANO1 block inactive, FID counter inactive, SR-BI DiI-HDL act inactive and Kir21 inh inactive.
For CC(=O)c1ccc(CCCCc2ccc(C(C)=O)cc2)cc1 the results were TMEM16A act inactive, SR-BI HDL uptake inactive and SR-BI DiI-HDL act inactive.
Screening COc1ccccc1CN1C[C@@H]2C[C@@H](C3=Cc4cccc(OC)c4OC3)N3CCC[C@@]23C1=O returned TMEM16A act -4.7, SR-BI HDL uptake inactive, ANO1 block inactive, FID counter inactive, SR-BI DiI-HDL act inactive and Kir21 inh inactive.
Screening CCn1ccnc1CN1CCc2c([nH]c3ccccc23)C1C(C)(C)C (configuration not stated) returned TMEM16A act inactive, SR-BI HDL uptake inactive, ANO1 block inactive, FID counter inactive, SR-BI DiI-HDL act inactive and Kir21 inh -7.7.
Cc1ccc(S(=O)(=O)N2CCN(C(=O)c3c(C)nn(-c4ccccc4)c3Cl)CC2)cc1 was read as TMEM16A act inactive, SR-BI HDL uptake inactive, ANO1 block inactive, FID counter inactive, SR-BI DiI-HDL act inactive and Kir21 inh inactive.
Screening Cc1ccc(OCC(=O)O)c(O)c1 returned TMEM16A act inactive, SR-BI HDL uptake inactive and SR-BI DiI-HDL act inactive.
Screening COc1ccc(C(=O)N/C(=C\c2cccs2)C(=O)N2CCN(C)CC2)cc1OC returned TMEM16A act inactive, SR-BI HDL uptake inactive, ANO1 block inactive, FID counter inactive, SR-BI DiI-HDL act inactive and Kir21 inh inactive.
CCc1cccc(NC(=S)N2CCC(c3ccccc3)C2)c1 (configuration not stated) was read as TMEM16A act -5.7, ANO1 block inactive, FID counter inactive and Kir21 inh inactive.
O=C1Nc2cc(C(=O)NCCCN3CCCC3)ccc2S/C1=C\c1ccccc1 was read as TMEM16A act inactive, SR-BI HDL uptake inactive, ANO1 block inactive, FID counter inactive, SR-BI DiI-HDL act inactive and Kir21 inh -4.9.
For COc1ccc(/C=N\NC(=O)c2ccccc2OC)cc1COc1ccccc1C the results were TMEM16A act inactive, SR-BI HDL uptake inactive, ANO1 block inactive, FID counter inactive, SR-BI DiI-HDL act inactive and Kir21 inh inactive.
Screening CC(C)NC(=S)NN=C1c2ccccc2-c2ccccc21 returned TMEM16A act inactive, SR-BI HDL uptake inactive, ANO1 block inactive, FID counter inactive, SR-BI DiI-HDL act inactive and Kir21 inh inactive.
`CC(C)Cc1cc(C(=O)Nc2cc(C(F)(F)F)ccc2Cl)no1` gave TMEM16A act inactive, SR-BI HDL uptake inactive, ANO1 block inactive, FID counter inactive, SR-BI DiI-HDL act inactive and Kir21 inh inactive.
Cc1ccc(C)c(N2CCN(CCCNC(=O)Cn3cc4c(n3)CCC(C)C4)CC2)c1 (configuration not stated) was read as TMEM16A act inactive, SR-BI HDL uptake inactive, ANO1 block inactive, FID counter inactive, SR-BI DiI-HDL act inactive and Kir21 inh -4.7.
For Cc1cccc(COc2ccccc2C(=O)OCC(=O)N(C)c2c(N)n(Cc3ccccc3)c(=O)[nH]c2=O)c1 the results were TMEM16A act inactive, SR-BI HDL uptake 87, ANO1 block inactive, FID counter inactive, SR-BI DiI-HDL act inactive and Kir21 inh inactive.
Screening N#C/C(=C\c1ccccc1)C(=O)N(c1ccccn1)C1CCCCC1 returned TMEM16A act inactive, SR-BI HDL uptake inactive, ANO1 block inactive, FID counter inactive, SR-BI DiI-HDL act inactive and Kir21 inh -11.
